What was measured:
Leishmania major [1] = test: Antileishmanial activity against Leishmania major IR-173 promastigotes assessed as inhibition of parasite growth incubated for 48 hrs by resazurin staining based analysis; format: functional, organism-based; conditions: IR-173, 48 h
In short: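 Logarithmic-phase promastigotes (1.25 × 10^6 cells per mL) grown in supplemented M199 with 10% FBS, pH 7.3–7.4, 26 °C. […] 48 h at 26 °C, then resazurin 24 h in the dark. Absorbance 570 minus 600 nm. IC50 by non-linear regression, mean ± SD of three biological replicates.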

Leishmania donovani [2] = test: Antileishmanial activity against Leishmania donovani MHOM/IN/95/9515 promastigotes assessed as inhibition of parasite growth incubated for 48 hrs by resazurin staining based analysis; format: functional, organism-based; conditions: MHOM/IN/95/9515, 48 h
Leishmania major [3] = test: Antileishmanial activity against Leishmania major IR-173 amastigote assessed as inhibition of parasite growth incubated for 72 hrs by resazurin staining based analysis; conditions: IR-173, 72 h
Leishmania donovani [4] = test: Antileishmanial activity against Leishmania donovani MHOM/IN/95/9515 amastigote assessed as inhibition of parasite growth incubated for 72 hrs by resazurin staining based analysis; conditions: MHOM/IN/95/9515, 72 h
THP-1 = test: cells; format: functional, cell-based; conditions: Homo sapiens, THP-1, 72 h
Trypanosoma cruzi [5] = test: Antitrypanosomal activity against Trypanosoma cruzi epimastigotes assessed as parasite growth inhibition incubated for 48 hrs by resazurin staining based analysis; format: functional, organism-based
[6] = Selectivity index, ratio of IC50 for cytotoxicity against African green monkey Vero cells assessed as inhibition of cell growth to IC50 for antitrypanosomal activity against Trypanosoma cruzi epimastigotes assessed as parasite growth inhibition; format: toxicity, cell-based; conditions: read-out: Ratio IC50
[7] = Selectivity index, ratio of IC50 for cytotoxicity against African green monkey Vero cells assessed as inhibition of cell growth to IC50 for antitrypanosomal activity against Trypanosoma cruzi trypomastigotes assessed as parasite growth inhibition; format: toxicity, cell-based; conditions: read-out: Ratio IC50
[8] = Selectivity index, ratio of IC50 for cytotoxicity against human THP-1 cells assessed as inhibition of cell growth to IC50 for antitrypanosomal activity against Trypanosoma cruzi trypomastigotes assessed as parasite growth inhibition; format: functional
Trypanosoma cruzi [9] = test: Selectivity index, ratio of IC50 for antitrypanosomal activity against Trypanosoma cruzi epimastigote assessed as parasite growth inhibition to IC50 for antitrypanosomal activity against Trypanosoma cruzi trypomastigotes assessed as parasite growth inhibition; format: functional
in vitro [10] = conditions: monkey, Vero cells
in vitro [11] = conditions: monkey, Vero cells; remark: listed apart in the source
Trypanosoma cruzi [12] = test: Antitrypanosomal activity against bloodstream Trypanosoma cruzi trypomastigotes infected in African green monkey Vero cells assessed as parasite growth inhibition incubated for 48 hrs by resazurin assay
[13] = Selectivity index, ratio of IC50 for cytotoxicity against human THP-1 cells assessed as inhibition of cell growth to IC50 for antileishmanial activity against Leishmania donovani MHOM/IN/95/9515 amastigote assessed as inhibition of parasite growth; format: functional
Leishmania donovani [14] = test: Selectivity index, ratio of IC50 for antileishmanial activity against Leishmania donovani MHOM/IN/95/9515 promastigotes assessed as inhibition of parasite growth to IC50 for antileishmanial activity against Leishmania donovani MHOM/IN/95/9515 amastigote assessed as inhibition of parasite growth; format: functional
in vitro [15] = conditions: monkey, Vero cells; remark: listed apart in the source
Leishmania major [16] = test: Selectivity index, ratio of IC50 for antileishmanial activity against Leishmania major IR-173 promastigotes assessed as inhibition of parasite growth to IC50 for antileishmanial activity against Leishmania major IR-173 amastigote assessed as inhibition of parasite growth; format: functional
in vitro [17] = conditions: monkey, Vero cells; remark: listed apart in the source

| IC50 (THP-1) [µM] | IC50 (Trypanosoma cruzi [5]) [µM] | IC50 (Trypanosoma cruzi [12]) [µM] | Compound | IC50 (Leishmania major [1]) [µM] | IC50 (Leishmania donovani [2]) [µM] | IC50 (Leishmania major [3]) [µM] | IC50 (Leishmania donovani [4]) [µM] | selectivity ratio [6] | selectivity ratio [7] | Ratio IC50 [8] | Ratio IC50 (Trypanosoma cruzi [9]) | selectivity ratio (in vitro [10]) | selectivity ratio (in vitro [11]) | Ratio IC50 [13] | Ratio IC50 (Leishmania donovani [14]) | selectivity ratio (in vitro [15]) | Ratio IC50 (Leishmania major [16]) | selectivity ratio (in vitro [17]) |
| --- | --- | --- | --- | --- | --- | --- | --- | --- | --- | --- | --- | --- | --- | --- | --- | --- | --- | --- |
| – | – | – | O=C1OCCN1/N=C/c1ccc([N+](=O)[O-])o1 [FURAZOLIDONE] | 0.34 | 0.28 | 5.61 | 2.7 | – | – | – | – | – | – | – | – | – | – | – |
| > 100 | 3.69 | 4.04 | Cc1ccc(/C=N/N=C/c2ccc([N+](=O)[O-])o2)cc1 | 0.42 | 0.76 | > 10 | > 10 | 27 | 25 | 25 | 0.91 | 238 | 132 | – | – | – | – | – |
| 26.7 | > 10 | 1.62 | O=Cc1ccc([N+](=O)[O-])s1 | 3.75 | 5.07 | > 10 | > 10 | – | 8 | 16 | – | 3 | 2 | – | – | – | – | – |
| > 100 | – | 4.79 | O=C(Cn1ccnc1[N+](=O)[O-])NCc1ccccc1 [BENZNIDAZOLE] | – | – | – | – | – | 21 | 21 | – | – | – | – | – | – | – | – |
| > 100 | 7.66 | 2.31 | O=[N+]([O-])c1ccc(/C=N/N=C/c2ccccc2)o1 | 1.19 | 1.45 | > 10 | > 10 | 2 | 7 | 42 | 3.32 | 14 | 11 | – | – | – | – | – |
| > 100 | 9.21 | 2.5 | O=[N+]([O-])c1ccc(/C=N/N=C/c2ccccc2)s1 | 1.43 | 0.93 | > 10 | 7.26 | 5 | 17 | 40 | 3.68 | 29 | 45 | 14 | 0.13 | 6 | – | – |
| 22.9 | > 10 | 3.04 | O=[N+]([O-])c1ccc(/C=N/N=C/c2ccc(O)cc2)s1 | 2.22 | 1.66 | > 10 | 0.34 | – | 11 | 8 | – | 15 | 20 | 67 | 4.88 | 97 | – | – |
| > 100 | 4.92 | 6.14 | COc1ccc(/C=N/N=C/c2ccc([N+](=O)[O-])o2)cc1 | 0.89 | 1.16 | > 10 | 2.28 | 10 | 8 | 16 | 0.8 | 57 | 44 | 44 | 0.51 | 22 | – | – |
| 46.2 | 7.3 | 1.74 | O=[N+]([O-])c1ccc(/C=N/N=C/c2ccc(O)cc2)o1 | 0.64 | 1.02 | > 10 | 2.7 | 3 | 11 | 27 | 4.2 | 29 | 18 | 17 | 0.38 | 7 | – | – |
| – | > 10 | > 10 | O=[N+]([O-])c1ccc(/C=N/N=C/c2ccco2)cc1 | > 10 | > 10 | > 10 | > 10 | – | – | – | – | – | – | – | – | – | – | – |
| 16.8 | 2.63 | 0.78 | O=[N+]([O-])c1ccc(/C=N/N=C/c2ccc([N+](=O)[O-])o2)cc1 | 0.7 | 0.7 | 7.9 | 0.53 | 4 | 15 | 21 | 3.37 | 17 | 17 | 32 | 1.32 | 22 | 0.09 | 1 |
| 63.4 | 3.56 | 1.95 | O=[N+]([O-])c1ccc(/C=N/N=C/c2ccc(F)cc2)o1 | 0.73 | 1.18 | 3.69 | > 10 | 13 | 24 | 51 | 1.83 | 65 | 40 | – | – | – | 0.2 | 13 |
| > 100 | 7.83 | 2.23 | NC(=O)N/N=C/c1ccc([N+](=O)[O-])o1 [NITROFURAZONE] | 1.85 | 1.85 | > 10 | 1.69 | 13 | 45 | 45 | 3.5 | 54 | 54 | – | 1.09 | 59 | – | – |
| > 100 | – | – | O=[N+]([O-])c1ccc(/C=N/N=C/c2ccc(OCc3ccccc3)cc2)s1 | 4.39 | – | > 10 | – | – | – | – | – | 23 | – | – | – | – | – | – |
| > 100 | 46.1 | > 10 | O=[N+]([O-])c1ccc(/C=N/N=C/c2ccc(Br)cc2)o1 | 0.75 | 3.56 | 0.63 | 6.41 | 2 | – | – | – | 133 | 28 | 16 | 0.56 | 16 | 1.19 | 159 |
| – | > 10 | > 10 | C(=N\N=C\c1ccco1)/c1ccc(OCc2ccccc2)cc1 | > 10 | > 10 | > 10 | > 10 | – | – | – | – | – | – | – | – | – | – | – |
| > 100 | 95.2 | > 10 | O=[N+]([O-])c1ccc(/C=N/N=C/c2ccc(OCc3ccccc3)cc2)o1 | 0.45 | 1.61 | > 10 | 0.25 | 1 | – | – | – | 222 | 62 | 400 | 6.44 | 400 | – | – |
| > 100 | 2.41 | 3.05 | O=[N+]([O-])c1ccc(/C=N/N=C/c2ccc(Cl)cc2)o1 | 0.42 | 0.67 | 2.47 | > 10 | 41 | 33 | 33 | 0.79 | 238 | 149 | – | – | – | 0.17 | 40 |
| 80.9 | > 10 | > 10 | O=Cc1ccc([N+](=O)[O-])o1 | 7.94 | > 10 | 5.6 | 2.68 | – | – | – | – | 2 | – | 30 | – | – | 1.42 | 3 |
| > 100 | > 10 | 6.56 | O=[N+]([O-])c1ccc(/C=N/N=C/c2ccc(F)cc2)s1 | 3.79 | 2 | > 10 | > 10 | – | 15 | 15 | – | 26 | 50 | – | – | – | – | – |
